pIC50: −log10 of the molar value.
What was measured:
[1] = molecular target: T1, RAC-beta serine/threonine-protein kinase (Homo sapiens, UniProt P31751); assay: Inhibition of human cloned Akt2 expressed in Drosophila S2 cells by HTRF assay; assay type: cell-based
[2] = molecular target: T2, RAC-alpha serine/threonine-protein kinase (Homo sapiens, UniProt P31749); assay: Inhibition of human cloned Akt1 expressed in Drosophila S2 cells by HTRF assay; assay type: cell-based
[3] = Inhibition of PKC
[4] = molecular target: T3, Serine/threonine-protein kinase Sgk1 (Homo sapiens, UniProt O00141); assay: Inhibition of SGK
T3 sequence (O00141 whole entry): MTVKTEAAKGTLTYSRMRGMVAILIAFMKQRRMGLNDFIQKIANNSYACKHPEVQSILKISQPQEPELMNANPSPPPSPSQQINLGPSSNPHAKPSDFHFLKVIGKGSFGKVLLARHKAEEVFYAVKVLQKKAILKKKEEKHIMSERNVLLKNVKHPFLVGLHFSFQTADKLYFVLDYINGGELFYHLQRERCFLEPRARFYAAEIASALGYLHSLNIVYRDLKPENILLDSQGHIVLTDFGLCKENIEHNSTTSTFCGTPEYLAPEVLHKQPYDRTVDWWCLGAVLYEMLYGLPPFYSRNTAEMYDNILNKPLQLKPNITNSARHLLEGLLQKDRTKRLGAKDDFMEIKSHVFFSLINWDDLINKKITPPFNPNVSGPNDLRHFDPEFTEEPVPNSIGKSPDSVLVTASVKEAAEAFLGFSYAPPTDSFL

[5] = molecular target: T1, RAC-beta serine/threonine-protein kinase; assay: Inhibition of Akt2 by cell based assay
[6] = Inhibition of PKA
[7] = molecular target: T2, RAC-alpha serine/threonine-protein kinase; assay: Inhibition of Akt1 by cell based assay
[8] = Drug level in blood of nude mouse xenografted with […] at 18 mg/mL after 20 hrs; assay type: ADME, tissue-based; conditions: whole blood, read-out: Drug uptake
How it was run: (§1)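 Nude mice bearing C33a cervical carcinoma tumours, 3 per concentration. Hydrochloride salt in 25% hydroxypropyl-b-cyclodextrin given by mini-pump at 8 µL/hr for 20 hrs, pump solution 70 or 18 mg/mL. Blood drawn for PK at 3, 6, 8, 11 and 20 h, so steady-state blood level is known. Euthanized at 20 h. Akt1 and Akt2 phosphorylation activity measured in lung as % inhibition.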

[9] = test system: Mus musculus; assay: Inhibition of Akt1 phosphorylation in lung of nude mouse xenografted with C33a cells at 18 mg/mL administered through mini-pump after 20 hrs by IP kinase assay; assay type: functional; how it was run: as §1
[10] = molecular target: Voltage-gated inwardly rectifying potassium channel KCNH2 (Homo sapiens, UniProt Q12809); assay: Inhibition of human ERG expressed in HEK cells by competitive radioligand binding assay; assay type: cell-based, HEK293
[11] = test system: Mus musculus; assay: Inhibition of Akt2 phosphorylation in lung of nude mouse xenografted with C33a cells at 70 mg/mL administered through mini-pump after 20 hrs by IP kinase assay; assay type: functional; how it was run: as §1
[12] = test system: Mus musculus; assay: Inhibition of Akt2 phosphorylation in lung of nude mouse xenografted with C33a cells at 18 mg/mL administered through mini-pump after 20 hrs by IP kinase assay; assay type: functional; how it was run: as §1
[13] = Drug level in blood of nude mouse xenografted with […] at 70 mg/mL after 20 hrs; assay type: ADME, tissue-based; conditions: whole blood, read-out: Drug uptake; how it was run: as §1
[14] = test system: Mus musculus; assay: Inhibition of Akt2 phosphorylation in lung of nude mouse xenografted with C33a cells at 10 mg/mL administered through mini-pump after 20 hrs by IP kinase assay; assay type: functional
[15] = test system: Mus musculus; assay: Inhibition of Akt1 phosphorylation in lung of nude mouse xenografted with C33a cells at 70 mg/mL administered through mini-pump after 20 hrs by IP kinase assay; assay type: functional; conditions: in the assay text read “10 mg/mL” for “70 mg/mL”
[16] = Drug level in blood of nude mouse xenografted with […] at 10 mg/mL after 20 hrs; assay type: ADME, tissue-based; conditions: whole blood, read-out: Drug uptake

Voltage-gated inwardly rectifying potassium channel KCNH2, sequence (Q12809 whole entry): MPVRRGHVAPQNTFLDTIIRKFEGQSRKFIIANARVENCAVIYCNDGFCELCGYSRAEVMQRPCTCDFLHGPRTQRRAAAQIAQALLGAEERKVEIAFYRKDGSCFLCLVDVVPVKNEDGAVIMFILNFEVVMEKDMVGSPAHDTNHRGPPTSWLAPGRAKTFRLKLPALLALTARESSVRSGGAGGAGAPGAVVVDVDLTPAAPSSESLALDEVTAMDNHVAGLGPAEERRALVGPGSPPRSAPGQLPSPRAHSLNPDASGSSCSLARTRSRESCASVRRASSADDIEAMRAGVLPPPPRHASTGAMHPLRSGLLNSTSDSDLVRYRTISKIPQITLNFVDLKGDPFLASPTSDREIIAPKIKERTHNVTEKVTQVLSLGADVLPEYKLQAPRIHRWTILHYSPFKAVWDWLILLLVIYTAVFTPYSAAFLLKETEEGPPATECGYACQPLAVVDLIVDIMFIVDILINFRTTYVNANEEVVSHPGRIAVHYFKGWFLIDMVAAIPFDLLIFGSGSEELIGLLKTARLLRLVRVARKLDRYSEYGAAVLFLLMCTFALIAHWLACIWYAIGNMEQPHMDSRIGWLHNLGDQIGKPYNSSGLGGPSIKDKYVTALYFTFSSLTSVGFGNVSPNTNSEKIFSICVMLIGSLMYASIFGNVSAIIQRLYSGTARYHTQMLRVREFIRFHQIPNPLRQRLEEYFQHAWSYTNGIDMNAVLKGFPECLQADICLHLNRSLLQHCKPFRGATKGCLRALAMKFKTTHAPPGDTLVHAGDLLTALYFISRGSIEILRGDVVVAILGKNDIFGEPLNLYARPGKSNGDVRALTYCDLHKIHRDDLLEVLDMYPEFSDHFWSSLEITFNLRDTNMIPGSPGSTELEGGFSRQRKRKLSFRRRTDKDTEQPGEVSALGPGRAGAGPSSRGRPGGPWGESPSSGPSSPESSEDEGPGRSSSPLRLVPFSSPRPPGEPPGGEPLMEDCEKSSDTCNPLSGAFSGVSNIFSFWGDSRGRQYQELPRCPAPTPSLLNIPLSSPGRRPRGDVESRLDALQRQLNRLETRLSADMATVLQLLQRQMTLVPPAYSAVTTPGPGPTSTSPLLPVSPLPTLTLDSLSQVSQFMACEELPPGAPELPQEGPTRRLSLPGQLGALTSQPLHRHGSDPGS
T2 sequence (P31749 whole entry): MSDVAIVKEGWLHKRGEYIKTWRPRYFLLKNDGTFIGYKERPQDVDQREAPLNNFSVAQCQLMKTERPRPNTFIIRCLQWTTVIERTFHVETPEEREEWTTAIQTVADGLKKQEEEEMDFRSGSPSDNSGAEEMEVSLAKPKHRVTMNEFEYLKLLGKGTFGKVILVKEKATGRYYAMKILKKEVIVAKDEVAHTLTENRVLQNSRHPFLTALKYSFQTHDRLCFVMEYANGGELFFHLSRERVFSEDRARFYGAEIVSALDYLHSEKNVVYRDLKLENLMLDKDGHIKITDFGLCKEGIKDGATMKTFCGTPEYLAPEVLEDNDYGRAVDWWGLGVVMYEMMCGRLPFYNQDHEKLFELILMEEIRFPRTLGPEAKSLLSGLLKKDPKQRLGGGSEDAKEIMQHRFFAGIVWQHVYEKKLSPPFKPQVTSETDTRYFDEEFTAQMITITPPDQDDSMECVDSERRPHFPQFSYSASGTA
T1 sequence (P31751 whole entry): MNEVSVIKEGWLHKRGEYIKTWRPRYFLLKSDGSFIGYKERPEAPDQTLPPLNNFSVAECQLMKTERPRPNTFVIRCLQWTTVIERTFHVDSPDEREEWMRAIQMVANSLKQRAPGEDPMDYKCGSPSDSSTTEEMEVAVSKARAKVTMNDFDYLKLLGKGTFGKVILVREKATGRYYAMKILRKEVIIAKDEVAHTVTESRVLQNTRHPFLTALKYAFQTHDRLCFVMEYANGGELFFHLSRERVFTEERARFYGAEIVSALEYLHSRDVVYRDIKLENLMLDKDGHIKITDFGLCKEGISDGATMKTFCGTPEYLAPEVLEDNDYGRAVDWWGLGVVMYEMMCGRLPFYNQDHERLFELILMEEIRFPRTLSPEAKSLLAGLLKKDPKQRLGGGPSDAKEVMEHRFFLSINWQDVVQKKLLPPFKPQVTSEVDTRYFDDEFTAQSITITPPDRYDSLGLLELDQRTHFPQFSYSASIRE

pIC50 [1] | pIC50 [2] | pIC50 [3] | pIC50 [4] | pIC50 [5] | pIC50 [6] | pIC50 [7] | concentration at 20 h [8] | concentration at 20 h [13] | concentration at 20 h [16] | SMILES | inhibition (INH) [9] | pIC50 [10] | inhibition (INH) [11] | inhibition (INH) [12] | inhibition (INH) [14] | inhibition (INH) [15]
7.84 | 8.34 | < 4.30 | < 4.30 | 6.75 | < 4.30 | 7.61 |  |  |  | Cc1nnc2c3cc(-c4ccccc4)c(-c4ccc(CN5CCC(c6n[nH]c(-c7ccccn7)n6)CC5)cc4)nc3ccn12 |  |  |  |  |  | 
8.03 | 8.55 | < 4.30 | < 4.30 | 7.32 | < 4.30 | 7.74 |  |  |  | Nc1nnc2c3cc(-c4ccccc4)c(-c4ccc(CN5CCC(c6n[nH]c(-c7ccccn7)n6)CC5)cc4)nc3ccn12 |  |  |  |  |  | 
7.98 | 8.00 | < 4.30 | < 4.30 | 6.97 | < 4.30 | 7.77 |  |  |  | Sc1nnc2c3cc(-c4ccccc4)c(-c4ccc(CN5CCC(c6n[nH]c(-c7ccccn7)n6)CC5)cc4)nc3ccn12 |  |  |  |  |  | 
8.17 | 8.59 | < 4.30 | < 4.30 | 6.78 | < 4.30 | 7.57 |  |  |  | Oc1nnc2c3cc(-c4ccccc4)c(-c4ccc(CN5CCC(c6n[nH]c(-c7ccccn7)n6)CC5)cc4)nc3ccn12 |  | 5.27 |  |  |  | 
8.55 | 8.48 |  |  | 7.13 |  | 7.74 |  |  |  | Nc1nnc2c3cc(-c4ccccc4)c(-c4ccc(CN5CCC(n6cnc(-c7ccccn7)c6)CC5)cc4)nc3ccn12 |  |  |  |  |  | 

Further lines, the compound ahead of its results:

SMILES | pIC50 [1] | pIC50 [2] | pIC50 [3] | pIC50 [4] | pIC50 [5] | pIC50 [6] | pIC50 [7] | concentration at 20 h [8] | concentration at 20 h [13] | concentration at 20 h [16] | inhibition (INH) [9] | pIC50 [10] | inhibition (INH) [11] | inhibition (INH) [12] | inhibition (INH) [14] | inhibition (INH) [15]
OCCNCc1nnc2c3cc(-c4ccccc4)c(-c4ccc(CN5CCC(c6n[nH]c(-c7ccccn7)n6)CC5)cc4)nc3ccn12 | 7.11 | 7.77 | < 4.30 | < 4.30 | 6.60 | < 4.30 | 7.38 |  |  |  |  |  |  |  |  | 
CN1CCN(Cc2nnc3c4cc(-c5ccccc5)c(-c5ccc(CN6CCC(c7n[nH]c(-c8ccccn8)n7)CC6)cc5)nc4ccn23)CC1 | 7.26 | 8.00 | < 4.30 | < 4.30 | 6.42 | < 4.30 | 7.20 |  |  |  |  |  |  |  |  | 
c1ccc(-c2cc3c(ccn4cnnc34)nc2-c2ccc(CN3CCC(c4n[nH]c(-c5ccccn5)n4)CC3)cc2)cc1 |  | 8.40 | < 4.30 | < 4.30 | 7.39 | < 4.30 | 8.30 | 1800 nM | 1700 nM |  | 92% | < 5.00 | 35% | 41% |  | 
O=c1[nH]ccc2nc(-c3ccc(CN4CCC(c5n[nH]c(-c6ccccn6)n5)CC4)cc3)c(-c3ccccc3)cc12 |  |  |  |  |  |  |  |  |  | 3000 nM |  | 5.25 |  |  | 4% | 85%
ClCc1nnc2c3cc(-c4ccccc4)c(-c4ccc(CN5CCC(c6n[nH]c(-c7ccccn7)n6)CC5)cc4)nc3ccn12 | 7.98 | 7.57 | < 4.30 | < 4.30 | 6.32 | < 4.30 | 6.95 |  |  |  |  | 5.70 |  |  |  | 
NC(=O)Nc1nnc2c3cc(-c4ccccc4)c(-c4ccc(CN5CCC(c6n[nH]c(-c7ccccn7)n6)CC5)cc4)nc3ccn12 | 7.62 | 8.07 | < 4.30 | < 4.30 | 5.92 | < 4.30 | 6.58 |  |  |  |  |  |  |  |  | 

— ChEMBL document CHEMBL1141029, “Allosteric inhibitors of Akt1 and Akt2: discovery of [1,2,4]triazolo[3,4-f][1,6]naphthyridines with potent and balanced activity” (Bioorg Med Chem Lett, 2009)
